According to ChEMBL document CHEMBL1157051, “New dioxazole derivatives: Synthesis and effects on the growth of Entamoeba histolytica and Giardia intestinalis” (Eur J Med Chem, 2010):
In brackets after ≈: the same amount, converted by molar mass.

Assays:
Entamoeba histolytica = test: Antiamoebic activity against Entamoeba histolytica HM-1:IMSS trophozoites after 72 hrs by microdilution technique; type: functional, organism-based
Summary of the method: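 HM1:IMSS trophozoites in TYIS-33 medium, detached by chilling on ice; 1.7 × 10⁴ organisms/well. Samples in DMSO (final ≤0.1%), diluted in medium. Plates gassed with nitrogen 10 min, incubated 37 °C for 72 h. Washed in warm 0.9% NaCl, methanol-fixed, eosin-stained, dye released with 0.1 N NaOH, OD 490 nm. IC50 from linear regression of % inhibition vs log dose; triplicate.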

Giardia intestinalis = test: Antigiardial activity against Giardia intestinalis Thai trophozoites after 24 hrs by inverted microscopic analysis; type: functional; details: Giardia duodenalis
Vero = test: Cytotoxicity against african green monkey Vero cells after 72 hrs by SRB assay; type: cell-based; details: Chlorocebus sabaeus
Summary of the method: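 Vero (ATCC CCL-81) at 10⁵ cells/mL in Eagle's MEM with heat-inactivated FBS and 1 mM sodium pyruvate. Samples at maximum final concentration […]; 0.05% DMSO negative control. 72 h at 37 °C, 5% CO₂. Viability by sulphorhodamine B assay; cytotoxic defined as IC50 below the 180 cutoff.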

[1] = Safety index, ratio of IC50 for african green monkey Vero cells to IC50 for Entamoeba histolytica HM-1:IMSS; type: toxicity, cell-based; details: read-out: Ratio IC50

Compound | IC50 (Entamoeba histolytica) [µM] | MIC (Giardia intestinalis) [µM] | IC50 (Vero) [µM] | selectivity ratio [1]
O=[N+]([O-])c1ccc(C2=NOC(c3ccccc3)O2)s1 (stereo not given) | 9.97 | 5.65 (≈ 1.56 µg/mL) | < 180 | –
COc1ccc(C2ON=C(c3ccc(C)cc3)O2)cc1 (stereo not given) | 1.8 | > 1500 | > 180 | > 100
O=[N+]([O-])c1ccc(C2=NOC(c3ccccc3O)O2)s1 (stereo not given) | 2.64 | 5.33 (≈ 1.56 µg/mL) | < 180 | –
Cc1ccc(C2=NOC(C)(c3ccc(Cl)cc3)O2)cc1 (stereo not given) | 7.3 | > 1500 | – | –
Cc1ccc(C2=NOC(C)(c3ccccc3)O2)cc1 (stereo not given) | 1.8 | > 1500 | > 180 | > 100
COc1ccc(C2ON=C(c3ccc([N+](=O)[O-])s3)O2)cc1 (stereo not given) | 1.6 | 20.4 (≈ 6.25 µg/mL) | < 180 | –
CC1(c2ccccc2)ON=C(c2ccc([N+](=O)[O-])s2)O1 (stereo not given) | 3.77 | 10.8 (≈ 3.13 µg/mL) | < 180 | –
CC1(c2ccc(Cl)cc2)ON=C(c2ccc([N+](=O)[O-])s2)O1 (stereo not given) | 6.1 | 4.55 (≈ 1.48 µg/mL) | < 180 | –
Cc1ccc(C2=NOC(c3ccccc3)O2)cc1 (stereo not given) | 7.82 | > 1500 | – | –
Cc1ccc(C2=NOC(c3ccccc3O)O2)cc1 (stereo not given) | 8.61 | > 1500 | – | –
Cc1ncc([N+](=O)[O-])n1CCO [METRONIDAZOLE] | – | 14.6 (≈ 2.5 µg/mL) | – | –
